Data: ChEMBL document CHEMBL3525967, “In vitro glucuronidation of the antibacterial triclocarban and its oxidative metabolites” (Drug Metab Dispos, 2012)

The molecules below were run on Liver microsome (assay: Drug metabolism in Sprague-Dawley rat liver microsomes assessed as glucuronidation incubated for 5 mins prior to UDPGA addition measured after 5 to 30 mins by LC-UV analysis).
Format: ADME
Procedure, shortened: (§1)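 Microsomes or Sf-9 Supersomes (5 µg protein in 200 µL 100 mM potassium phosphate pH 7.4) pre-treated with alamethicin on ice 15 min; substrate 10 µM final (2% DMSO), MgCl2 and saccharolactone 10 mM each; 5 min preincubation at 37 °C, then UDPGA to start. Samples taken at 5, 10, 15, 30 min (or 2, 5, 10, 15 min) into ACN with internal standard; LC-UV-ESI-MS/MS.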

Row | Drug metabolism [pmol/min/mg] | SMILES
1 | 2600 | O=C(Nc1ccc(Cl)c(Cl)c1)Nc1ccc(Cl)cc1O
2 | 5500 | O=C(Nc1ccc(Cl)cc1)Nc1cc(Cl)c(Cl)cc1O
3 | 8700 | O=C(Nc1ccc(Cl)c(O)c1)Nc1ccc(Cl)c(Cl)c1

The molecules below were run on Liver microsome (assay: Drug metabolism in human liver microsomes assessed as glucuronidation incubated for 5 mins prior to UDPGA addition measured after 5 to 30 mins by LC-UV analysis).
Format: ADME
Procedure, shortened: as §1

Row | Drug metabolism [pmol/min/mg] | SMILES
4 | 2700 | O=C(Nc1ccc(Cl)c(Cl)c1)Nc1ccc(Cl)cc1O
5 | 8500 | O=C(Nc1ccc(Cl)cc1)Nc1cc(Cl)c(Cl)cc1O
6 | 5200 | O=C(Nc1ccc(Cl)c(O)c1)Nc1ccc(Cl)c(Cl)c1

Each molecule was assayed against T1, UDP-glucuronosyltransferase 1A4 (Homo sapiens, UniProt P22310) (assay: Drug metabolism assessed as human UGT1A4-mediated glucuronidation expressed in baculovirus infected insect sf9 cells incubated for 5 mins prior to UDPGA addition measured after 5 to 30 mins by LC-UV analysis).
T1 sequence (P22310 whole entry): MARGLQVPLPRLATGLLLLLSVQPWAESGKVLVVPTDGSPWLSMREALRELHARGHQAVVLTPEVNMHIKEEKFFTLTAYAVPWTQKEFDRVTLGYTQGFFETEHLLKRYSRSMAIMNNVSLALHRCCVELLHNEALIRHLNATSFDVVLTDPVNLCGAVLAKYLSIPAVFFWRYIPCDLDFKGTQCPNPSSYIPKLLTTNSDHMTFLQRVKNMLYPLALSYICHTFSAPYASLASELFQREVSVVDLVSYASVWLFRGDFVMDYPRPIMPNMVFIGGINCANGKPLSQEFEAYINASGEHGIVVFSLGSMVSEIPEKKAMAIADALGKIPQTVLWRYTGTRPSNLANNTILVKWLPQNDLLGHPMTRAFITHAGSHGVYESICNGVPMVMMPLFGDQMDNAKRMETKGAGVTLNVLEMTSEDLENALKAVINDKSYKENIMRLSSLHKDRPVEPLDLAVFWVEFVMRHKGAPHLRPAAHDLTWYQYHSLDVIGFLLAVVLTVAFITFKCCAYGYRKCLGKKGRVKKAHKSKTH
Format: ADME
Procedure, shortened: as §1

Row | Drug metabolism | SMILES
7 | metabolite_not_detected | O=C(Nc1ccc(Cl)c(Cl)c1)Nc1ccc(Cl)cc1O
8 | metabolite_not_detected | O=C(Nc1ccc(Cl)cc1)Nc1cc(Cl)c(Cl)cc1O
9 | metabolite_not_detected | O=C(Nc1ccc(Cl)c(O)c1)Nc1ccc(Cl)c(Cl)c1

The molecules below were run against T2, UDP-glucuronosyltransferase 1A7 (Homo sapiens, UniProt Q9HAW7) (assay: Drug metabolism assessed as human UGT1A7-mediated glucuronidation expressed in baculovirus infected insect sf9 cells incubated for 5 mins prior to UDPGA addition measured after 5 to 30 mins by LC-UV analysis).
T2 sequence (Q9HAW7 whole entry): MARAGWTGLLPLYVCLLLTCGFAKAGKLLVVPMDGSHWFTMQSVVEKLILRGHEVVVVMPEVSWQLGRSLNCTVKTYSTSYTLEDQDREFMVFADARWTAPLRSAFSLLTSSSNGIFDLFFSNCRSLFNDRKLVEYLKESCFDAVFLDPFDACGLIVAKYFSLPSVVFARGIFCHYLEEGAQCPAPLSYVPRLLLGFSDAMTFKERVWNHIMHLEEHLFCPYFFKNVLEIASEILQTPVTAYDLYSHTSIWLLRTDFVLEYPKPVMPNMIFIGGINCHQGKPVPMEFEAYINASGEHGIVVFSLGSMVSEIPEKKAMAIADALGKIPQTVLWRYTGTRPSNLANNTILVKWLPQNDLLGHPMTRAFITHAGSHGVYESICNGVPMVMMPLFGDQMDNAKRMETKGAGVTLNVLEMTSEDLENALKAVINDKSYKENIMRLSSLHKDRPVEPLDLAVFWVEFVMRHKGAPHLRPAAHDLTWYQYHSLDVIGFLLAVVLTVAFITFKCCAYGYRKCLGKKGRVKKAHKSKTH
Format: ADME
Procedure, shortened: as §1

Row | Drug metabolism [pmol/min/mg] | SMILES
10 | 870 | O=C(Nc1ccc(Cl)c(Cl)c1)Nc1ccc(Cl)cc1O
11 | 1100 | O=C(Nc1ccc(Cl)cc1)Nc1cc(Cl)c(Cl)cc1O
12 | 1700 | O=C(Nc1ccc(Cl)c(O)c1)Nc1ccc(Cl)c(Cl)c1

What follows are molecules tested against T3, UDP-glucuronosyltransferase 1A8 (Homo sapiens, UniProt Q9HAW9) (assay: Drug metabolism assessed as human UGT1A8-mediated glucuronidation expressed in baculovirus infected insect sf9 cells incubated for 5 mins prior to UDPGA addition measured after 5 to 30 mins by LC-UV analysis).
T3 sequence (Q9HAW9 whole entry): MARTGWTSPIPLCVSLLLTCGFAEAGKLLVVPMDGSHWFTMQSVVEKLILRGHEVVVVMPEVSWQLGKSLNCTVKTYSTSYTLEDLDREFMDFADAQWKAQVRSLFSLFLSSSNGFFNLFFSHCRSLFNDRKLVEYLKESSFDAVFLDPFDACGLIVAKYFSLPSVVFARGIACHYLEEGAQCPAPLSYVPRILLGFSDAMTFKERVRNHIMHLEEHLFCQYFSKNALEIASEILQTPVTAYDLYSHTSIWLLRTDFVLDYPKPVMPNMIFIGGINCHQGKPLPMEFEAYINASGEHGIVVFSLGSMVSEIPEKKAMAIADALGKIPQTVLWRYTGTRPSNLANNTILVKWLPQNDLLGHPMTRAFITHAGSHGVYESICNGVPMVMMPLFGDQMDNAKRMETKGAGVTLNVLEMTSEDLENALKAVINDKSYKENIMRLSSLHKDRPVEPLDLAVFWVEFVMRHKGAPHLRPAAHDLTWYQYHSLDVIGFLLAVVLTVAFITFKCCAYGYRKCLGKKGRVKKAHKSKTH
Format: ADME
Procedure, shortened: as §1

Row | Drug metabolism [pmol/min/mg] | SMILES
13 | 5700 | O=C(Nc1ccc(Cl)c(Cl)c1)Nc1ccc(Cl)cc1O
14 | 5000 | O=C(Nc1ccc(Cl)cc1)Nc1cc(Cl)c(Cl)cc1O
15 | 9400 | O=C(Nc1ccc(Cl)c(O)c1)Nc1ccc(Cl)c(Cl)c1

These molecules were tested against T4, UDP-glucuronosyltransferase 2B17 (Homo sapiens, UniProt O75795) (assay: Drug metabolism assessed as human UGT2B17-mediated glucuronidation expressed in baculovirus infected insect sf9 cells incubated for 5 mins prior to UDPGA addition measured after 5 to 30 mins by LC-UV analysis).
T4 sequence (O75795 whole entry): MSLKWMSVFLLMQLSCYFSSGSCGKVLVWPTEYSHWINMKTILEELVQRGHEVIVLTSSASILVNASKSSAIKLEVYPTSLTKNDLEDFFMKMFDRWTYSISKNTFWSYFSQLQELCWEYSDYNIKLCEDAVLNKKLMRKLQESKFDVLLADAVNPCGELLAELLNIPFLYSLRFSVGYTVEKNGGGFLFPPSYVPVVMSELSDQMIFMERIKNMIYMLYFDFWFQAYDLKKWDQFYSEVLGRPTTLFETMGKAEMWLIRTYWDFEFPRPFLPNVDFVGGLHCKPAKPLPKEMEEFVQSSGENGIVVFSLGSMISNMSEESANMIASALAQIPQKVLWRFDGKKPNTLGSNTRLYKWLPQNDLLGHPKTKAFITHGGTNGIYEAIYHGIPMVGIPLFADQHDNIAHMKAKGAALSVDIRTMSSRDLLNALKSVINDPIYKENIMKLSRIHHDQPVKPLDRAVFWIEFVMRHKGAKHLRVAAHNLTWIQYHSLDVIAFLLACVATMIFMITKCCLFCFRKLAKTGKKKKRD
Format: ADME
Procedure, shortened: as §1

Row | Drug metabolism | SMILES
16 | metabolite_not_detected | O=C(Nc1ccc(Cl)c(Cl)c1)Nc1ccc(Cl)cc1O
17 | metabolite_not_detected | O=C(Nc1ccc(Cl)cc1)Nc1cc(Cl)c(Cl)cc1O
18 | metabolite_not_detected | O=C(Nc1ccc(Cl)c(O)c1)Nc1ccc(Cl)c(Cl)c1
